Measurements: ChEMBL document CHEMBL1932986, “Synthesis and in vitro antimycobacterial activity of compounds derived from (R)- and (S)-2-amino-1-butanol - The crucial role of the configuration” (Eur J Med Chem, 2012)
The source made the active and inactive calls. No cut-off for these calls is given here.

Columns and labels:
Bacillus [1] = assay: Antibacterial activity against Bacillus idosus B 241 at 50 mg/ml after 24 hrs by agar diffusion test; format: functional
Procedure, shortened: (§1)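 Agar diffusion: wells in agar filled with […] DMSO solution of compound at various concentrations; diameter of clear zone around application point measured. Bacteria grown 24 h at 37 °C on nutrient agar. Compounds first screened at 50 mg/ml; those active then tested at lower concentrations. Bracketed value = lowest concentration (mg/ml) giving zone >11 mm, reported only if activity retained at ≤1.25 mg/ml.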

Penicillium chrysogenum [2] = assay: Antifungal activity against Penicillium chrysogenum CECT 2802 at 2 mg/ml after 72 hrs by agar diffusion test; format: functional, organism-based
Procedure, shortened: (§2)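 Agar diffusion: yeasts grown on yeast peptone dextrose agar and fungi on potato dextrose agar. Wells are filled with […] of compound solution in DMSO at various concentrations, and the clear-zone diameter is measured. Bracketed values give the lowest concentration (mg/ml) that produces a zone >11 mm. A first screen is run at 50 mg/ml.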

Candida tropicalis [3] = assay: Antifungal activity against Candida tropicalis ATCC 20336 at 50 mg/ml after 72 hrs by agar diffusion test; format: functional; procedure, shortened: as §2
Bacillus subtilis [4] = assay: Antibacterial activity against Bacillus subtilis ATCC 6633 at 50 mg/ml after 24 hrs by agar diffusion test; format: functional; procedure, shortened: as §1
Candida tropicalis [5] = assay: Antifungal activity against Candida tropicalis ATCC 20336 at 2 mg/ml after 72 hrs by agar diffusion test; format: functional, organism-based; procedure, shortened: as §2
Saccharomyces cerevisiae [6] = assay: Antifungal activity against Saccharomyces cerevisiae ATCC 9763 at 2 mg/ml after 72 hrs by agar diffusion test; format: functional, organism-based; procedure, shortened: as §2
Bacillus subtilis [7] = assay: Antibacterial activity against Bacillus subtilis ATCC 6633 at 2 mg/ml after 24 hrs by agar diffusion test; format: functional, organism-based; procedure, shortened: as §1
Staphylococcus aureus [8] = assay: Antibacterial activity against Staphylococcus aureus NRRL B 313 at 2 mg/ml after 24 hrs by agar diffusion test; format: functional, organism-based
Procedure, shortened: (§3)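 Agar diffusion: bacteria grown 24 h at 37 °C on nutrient agar. Wells in the agar are filled with […] of compound solution in DMSO at various concentrations. The diameter of the clear zone around the application point is measured. Bracketed values give the lowest concentration (mg/ml) that produces a zone >11 mm. A first screen is run at 50 mg/ml.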

Priestia megaterium [9] = assay: Antibacterial activity against Bacillus megaterium NRRL 1353895 at 50 mg/ml after 24 hrs by agar diffusion test; format: functional; procedure, shortened: as §1
Acinetobacter johnsonii [10] = assay: Antibacterial activity against Acinetobacter johnsonii ATCC 17909 at 50 mg/ml after 24 hrs by agar diffusion test; format: functional; procedure, shortened: as §1
Penicillium chrysogenum [11] = assay: Antifungal activity against Penicillium chrysogenum CECT 2802 at 50 mg/ml after 72 hrs by agar diffusion test; format: functional; procedure, shortened: as §2
Micrococcus luteus [12] = assay: Antibacterial activity against Sarcina lutea ATCC 9341 at 2 mg/ml after 24 hrs by agar diffusion test; format: functional, organism-based; procedure, shortened: as §1
Escherichia coli [13] = assay: Antibacterial activity against Escherichia coli ATCC 8739 at 50 mg/ml after 24 hrs by agar diffusion test; format: functional; conditions: ATCC 8739, 24 h, read-out: DIZ; procedure, shortened: as §1
Bacillus mycoides [14] = assay: Antibacterial activity against Bacillus mycoides DSMZ 274 at 2 mg/ml after 24 hrs by agar diffusion test; format: functional, organism-based; procedure, shortened: as §1
Micrococcus luteus [15] = assay: Antibacterial activity against Sarcina lutea ATCC 9341 at 50 mg/ml after 24 hrs by agar diffusion test; format: functional; procedure, shortened: as §3
Saccharomyces cerevisiae [16] = assay: Antifungal activity against Saccharomyces cerevisiae ATCC 9763 at 50 mg/ml after 72 hrs by agar diffusion test; format: functional; procedure, shortened: as §2
Staphylococcus aureus [17] = assay: Antibacterial activity against Staphylococcus aureus NRRL B 313 at 50 mg/ml after 24 hrs by agar diffusion test; format: functional; procedure, shortened: as §3
Bacillus [18] = assay: Antibacterial activity against Bacillus idosus B 241 at 2 mg/ml after 24 hrs by agar diffusion test; format: functional, organism-based; procedure, shortened: as §1
Micrococcus luteus [19] = assay: Antibacterial activity against Micrococcus luteus ATCC 9631 at 50 mg/ml after 24 hrs by agar diffusion test; format: functional; procedure, shortened: as §1
Micrococcus luteus [20] = assay: Antibacterial activity against Micrococcus luteus ATCC 9631 at 2 mg/ml after 24 hrs by agar diffusion test; format: functional, organism-based; procedure, shortened: as §1
[21] = tested on: Mycobacterium tuberculosis; assay: Antimycobacterial activity against Mycobacterium tuberculosis H37Rv after 45 days; format: functional
Procedure, shortened: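 Canetti proportion method. Compound in DMSO is added to Löwenstein–Jensen egg medium before coagulation (30 min, 85 °C), tested at three levels plus a lower one where needed. Tubes are inoculated with H37Rv at 10⁵ cells/ml and incubated 45 days at 37 °C. Colony counts versus drug-free control give percentage inhibition.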

Bacillus cereus [22] = assay: Antibacterial activity against Bacillus cereus ATCC 11778 at 2 mg/ml after 24 hrs by agar diffusion test; format: functional, organism-based; procedure, shortened: as §1
Bacillus mycoides [23] = assay: Antibacterial activity against Bacillus mycoides DSMZ 274 at 50 mg/ml after 24 hrs by agar diffusion test; format: functional; procedure, shortened: as §1
Acinetobacter johnsonii [24] = assay: Antibacterial activity against Acinetobacter johnsonii ATCC 17909 at 2 mg/ml after 24 hrs by agar diffusion test; format: functional; procedure, shortened: as §1
Escherichia coli [25] = assay: Antibacterial activity against Escherichia coli ATCC 8739 at 2 mg/ml after 24 hrs by agar diffusion test; format: functional, organism-based; procedure, shortened: as §1
Priestia megaterium [26] = assay: Antibacterial activity against Bacillus megaterium NRRL 1353895 at 2 mg/ml after 24 hrs by agar diffusion test; format: functional, organism-based; procedure, shortened: as §1
Bacillus cereus [27] = assay: Antibacterial activity against Bacillus cereus ATCC 11778 at 50 mg/ml after 24 hrs by agar diffusion test; format: functional; procedure, shortened: as §1

Structure (SMILES): CC[C@H](CO)N1C(=O)c2ccccc2C1=O
- diameter of the inhibition zone (DIZ) (Bacillus [1]): inactive
- diameter of the inhibition zone (DIZ) (Penicillium chrysogenum [2]): inactive
- diameter of the inhibition zone (DIZ) (Candida tropicalis [3]): inactive
- diameter of the inhibition zone (DIZ) (Bacillus subtilis [4]): inactive
- diameter of the inhibition zone (DIZ) (Candida tropicalis [5]): inactive
- diameter of the inhibition zone (DIZ) (Saccharomyces cerevisiae [6]): inactive
- diameter of the inhibition zone (DIZ) (Bacillus subtilis [7]): inactive
- diameter of the inhibition zone (DIZ) (Staphylococcus aureus [8]): inactive
- diameter of the inhibition zone (DIZ) (Priestia megaterium [9]): inactive
- diameter of the inhibition zone (DIZ) (Acinetobacter johnsonii [10]): inactive
- diameter of the inhibition zone (DIZ) (Penicillium chrysogenum [11]): inactive
- diameter of the inhibition zone (DIZ) (Micrococcus luteus [12]): inactive
- zone of inhibition at 50000 µg/mL (Escherichia coli [13]): 11 mm
- diameter of the inhibition zone (DIZ) (Bacillus mycoides [14]): inactive
- diameter of the inhibition zone (DIZ) (Micrococcus luteus [15]): inactive
- diameter of the inhibition zone (DIZ) (Saccharomyces cerevisiae [16]): inactive
- diameter of the inhibition zone (DIZ) (Staphylococcus aureus [17]): inactive
- diameter of the inhibition zone (DIZ) (Bacillus [18]): inactive
- diameter of the inhibition zone (DIZ) (Micrococcus luteus [19]): inactive
- diameter of the inhibition zone (DIZ) (Micrococcus luteus [20]): inactive
- MIC [21]: > 22.8 µM
- diameter of the inhibition zone (DIZ) (Bacillus cereus [22]): inactive
- diameter of the inhibition zone (DIZ) (Bacillus mycoides [23]): inactive
- diameter of the inhibition zone (DIZ) (Acinetobacter johnsonii [24]): inactive
- diameter of the inhibition zone (DIZ) (Escherichia coli [25]): inactive
- diameter of the inhibition zone (DIZ) (Priestia megaterium [26]): inactive
- diameter of the inhibition zone (DIZ) (Bacillus cereus [27]): inactive
